According to PubChem BioAssay AID602171 (The Scripps Research Institute Molecular Screening Center, 2012):

Molecular target: Aryl hydrocarbon receptor (Homo sapiens) (UniProt P35869)
Assay: DRE-driven luciferase activation via AHR – HG2L7.5c1 HepG2 cells, luminescence, AHR activator project, late-stage follow-up (AID 602171)
Conditions: HG2L7.5c1 HepG2 DRE-luciferase reporter, 24 h, at 10 µM, stronger effect = higher value
Method in brief: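 Measure: % of maximal TCDD activation | Assay system: HepG2 (HG2L7.5c1) cells with DRE-driven luciferase reporter | Detection: Firefly luciferase luminescence of lysed cells | Times: Cells plated 12-24 h, compound exposure 24 h at 37 °C | Benchmarks: TCDD at maximal inducing level as positive reference | Doses: Single 10 µM nominal dose from powder samples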

Sequence of Aryl hydrocarbon receptor (Homo sapiens) (P35869 whole entry, looked up): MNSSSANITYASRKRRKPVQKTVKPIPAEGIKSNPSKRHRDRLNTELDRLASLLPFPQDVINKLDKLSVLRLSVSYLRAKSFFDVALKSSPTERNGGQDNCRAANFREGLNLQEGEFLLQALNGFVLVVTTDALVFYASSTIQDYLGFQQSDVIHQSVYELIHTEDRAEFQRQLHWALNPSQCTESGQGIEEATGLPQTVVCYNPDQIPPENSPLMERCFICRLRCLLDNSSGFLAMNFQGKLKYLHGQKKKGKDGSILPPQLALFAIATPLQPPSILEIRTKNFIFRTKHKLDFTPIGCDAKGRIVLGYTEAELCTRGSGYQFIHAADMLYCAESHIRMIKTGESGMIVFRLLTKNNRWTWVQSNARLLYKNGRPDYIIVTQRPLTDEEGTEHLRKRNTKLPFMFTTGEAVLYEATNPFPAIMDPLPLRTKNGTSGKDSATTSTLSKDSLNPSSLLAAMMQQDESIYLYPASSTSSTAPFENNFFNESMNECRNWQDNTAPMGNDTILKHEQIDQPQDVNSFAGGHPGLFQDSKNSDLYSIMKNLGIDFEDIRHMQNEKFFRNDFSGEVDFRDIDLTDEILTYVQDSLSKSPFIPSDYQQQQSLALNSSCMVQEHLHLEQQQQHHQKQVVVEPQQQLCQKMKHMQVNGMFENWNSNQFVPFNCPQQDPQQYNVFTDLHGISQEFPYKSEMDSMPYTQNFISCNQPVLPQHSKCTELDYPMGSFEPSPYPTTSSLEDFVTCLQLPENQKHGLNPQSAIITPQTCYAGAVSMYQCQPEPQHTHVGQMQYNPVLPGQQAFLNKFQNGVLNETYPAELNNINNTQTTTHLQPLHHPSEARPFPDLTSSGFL

SMILES | activation (% of TCDD max)
O=C(Nc1cccc(Cl)c1)c1cccnn1 | 44%
Cc1cc(Nc2ccc(Br)cc2)n2nc(C)nc2n1 | 88%
Cc1nnc(N2C(=O)c3cccc4c([N+](=O)[O-])ccc(c34)C2=O)s1 | 98%
COc1ccccc1NC(=O)Nc1cccnc1 | 55%
Cc1ccccc1-c1nc(-c2cccnc2)no1 | 117%
CC(=O)c1ccc(NC(=O)c2cc(Cl)nc3ccccc23)cc1 | 104%
Cc1nc(N)nc(Nc2ccc(Cl)cc2)c1Br | 78%
COc1ccc(C(=O)Nc2cc(OC)c(NC(=O)c3ccco3)cc2OC)cc1 | 125%
O=C1c2ccccc2-c2nc3ccccc3nc21 | 197%
Cn1c(N)c(C(=O)Nc2ccccc2F)sc1=S | 106%
Cn1c(C(=O)N2CCC(C(N)=O)CC2)cc2cc(Cl)ccc21 | 48%
COc1ccccc1C(=O)Nc1ccc(N2CCCCC2)cc1 | 52%
COc1cc2ccccc2cc1C(=O)Nc1ccc(C)cc1 | 113%
CCOC(=O)Cc1cc(-c2ccc(O)cc2)nc2ccc3ccccc3c12 | 109%
COC(=O)c1ccccc1NC(=O)Cn1ccnc1 | 71%
COc1cc2c(cc1NC(=O)Nc1ccc(C)cc1)oc1ccccc12 | 146%
Cc1c(-c2ccn[nH]2)cc(NC(=O)c2ccc(Cl)cc2)c(=O)n1N | 86%

SMILES | activation (% of TCDD max)
Cc1ccc(Nc2ncccc2C(N)=O)cc1 | 166%
CCC(=O)Nc1cc(OC)c(NC(=O)c2ccccc2)cc1OC | 89%
COc1ccc(Cl)cc1C(=O)Nc1ccc(N(C)C(C)=O)cc1 | 165%
CCOc1ccccc1NC(=O)c1ccc2nccnc2c1 | 126%
O=C(Nc1ccon1)c1cnc2sccn2c1=O | 75%
COc1ccccc1NC(=O)c1ccc(C(=O)Nc2ccccc2OC)nc1 | 88%
CN1CCN(CCCNC(=O)c2cc3c(-c4ccc(Cl)cc4)nn(C)c3s2)CC1 | 111%
Cc1ccc(-c2cc(-c3cccs3)[nH]n2)c(O)c1 | 99%
CCOc1ccc(-c2cc(C)n3nc(C(N)=O)cc3n2)cc1 | 41%
COc1ccccc1NC(=O)c1ccc2c(c1)nnn2C | 36%
Cc1csc(SCC(=O)Nc2ccc(Cl)cn2)n1 | 82%
CN(C)c1nc(N)nc(-c2nc3ccccc3s2)n1 | 105%
CCOc1ccc(NC(=O)c2cc3ccccc3cc2OC)cc1 | 132%
O=C(CN1CCOCC1)Nc1nc2ccc([N+](=O)[O-])cc2s1 | 85%
CCCC(=O)Nc1nn(C)c2nc3cc(C)ccc3cc12 | 34%
COc1ccc(NC(=O)c2cccc3c(Br)cccc23)cc1 | 128%
